High-throughput results as filed in PubChem.
Hits are enriched below; roughly 0.79% of the tested compounds scored in any of these assays.
G6PDH CS: L. mesenteroides G6PDH inhibitors, counter-screen for G6PDH-coupled screening assays, biochemical, Leuconostoc mesenteroides enzyme; 200,000 tested, 0.12% active; inhibition, % at 5 µM; Purified L. mesenteroides G6PDH, diaphorase/resazurin coupled fluorescence, 45 min; in the data active = inhibition above about 50%
p97 inhibitor: inhibitors of human p97 ATPase, primary screen, biochemical; inhibition, % at 8 µM; recombinant p97 ATPase, Kinase-Glo ATP luminescence, 3 h; AID 1481, 2009; 220,000 tested, 0.42% active; in the data active = inhibition above about 15%;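 note: 0% = DMSO vehicle and 100% = wells lacking enzyme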
Target sequence (P55072 whole entry, looked up): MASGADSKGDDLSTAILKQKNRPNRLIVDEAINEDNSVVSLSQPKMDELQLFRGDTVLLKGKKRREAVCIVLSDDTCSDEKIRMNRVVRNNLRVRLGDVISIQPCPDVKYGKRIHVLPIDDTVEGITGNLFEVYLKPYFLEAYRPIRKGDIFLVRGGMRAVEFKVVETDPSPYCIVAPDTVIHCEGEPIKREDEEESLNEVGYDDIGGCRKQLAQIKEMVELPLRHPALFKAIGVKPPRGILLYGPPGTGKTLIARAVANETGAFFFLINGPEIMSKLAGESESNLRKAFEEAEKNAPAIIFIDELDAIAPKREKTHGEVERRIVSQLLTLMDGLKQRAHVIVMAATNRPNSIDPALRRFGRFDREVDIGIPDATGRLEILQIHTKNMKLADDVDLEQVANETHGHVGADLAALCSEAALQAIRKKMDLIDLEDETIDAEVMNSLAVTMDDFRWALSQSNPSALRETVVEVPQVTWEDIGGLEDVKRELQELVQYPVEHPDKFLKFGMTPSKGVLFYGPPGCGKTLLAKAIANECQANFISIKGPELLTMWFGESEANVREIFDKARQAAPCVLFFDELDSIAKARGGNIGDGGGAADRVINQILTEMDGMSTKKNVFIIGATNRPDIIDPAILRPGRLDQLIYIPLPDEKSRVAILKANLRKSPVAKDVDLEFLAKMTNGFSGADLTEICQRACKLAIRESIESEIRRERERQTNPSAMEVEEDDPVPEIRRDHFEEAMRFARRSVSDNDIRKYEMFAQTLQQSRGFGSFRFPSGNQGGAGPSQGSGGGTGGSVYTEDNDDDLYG
TNAP inh noacc: human TNAP enzyme inhibitors, primary screen, biochemical, luminescent, no phosphate acceptor, uHTS; AID 1012, 2008; Alkaline phosphatase, tissue-nonspecific isozyme (Homo sapiens), P05186; inhibition, % at 20 µM; 200,000 tested, 0.26% active; purified TNAP, CDP-star luminescence, 30 min;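 active = tissue-nonspecific alkaline phosphatase inhibition above about 50% at 20 µM in the single-dose screen, limit read from the data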;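 note: 0% = DMSO negative control and 100% = EDTA positive control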
TNAP act hi DEA: TNAP activators at high phosphate acceptor level, primary screen, biochemical, luminescence, uHTS. purified TNAP, CDP-star luminescence, 1 M DEA, 30 min; active compounds read high; 0 = EDTA background, 1 = DMSO-only activity. 200,000 tested, under 10 active. AID 1136, 2008. activation factor at 20 µM;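 active = activation factor at least 2 at 20 µM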
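Assay system: human TNAP; Input: enzyme diluted 1/800 final; Reagent: CDP-star luminogenic substrate at 100 µM final; Timing: 30 min, room temperature; Signal: luminescence; Evaluation: TNAP activation factor scaled between EDTA and DMSO control wells.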
TNAP inh hiacc: human TNAP enzyme inhibitors, primary screen, biochemical, luminescent, high phosphate acceptor level, uHTS | purified TNAP, CDP-star luminescence, 1 M DEA | 200,000 tested, 0.03% active | inhibition, % at 20 µM;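 active = over 50% inhibition of tissue-nonspecific alkaline phosphatase at 20 µM in the single-dose screen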;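 note: plate controls were DMSO wells for no effect and EDTA-quenched wells as full inhibition for full effect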
Redox H2O2 prof: compounds producing H2O2 with reducing agent – biochemical, NIH compound library profiling, artefact control for MLSCN library redox annotation, primary screen; activation, % at 10 µM; AID 878, 2007; 200,000 tested, 0.03% active; DTT-dependent redox cycling H2O2, phenol red/HRP absorbance; 100% = 100 µM peroxide control, 0% = buffer;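 active = activation of at least 50% relative to the plate's high and low controls in the primary single-dose screen; inactive = activation below 50%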;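 note: compound incubated with DTT at 0.8 mM final as the reducing agent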
p97 inh conf: p97 ATPase inhibitors, retest, confirmation, biochemical; shares compounds with p97 inhibitor; recombinant p97 ATPase, Kinase-Glo ATP luminescence; inhibition, % at 8 µM; 760 tested, 44% active;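 active = percent inhibition of p97 ATPase above a set limit, the primary screen's mean plus 3 SD, cut at about 15% in these data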;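 note: 0% = DMSO wells and 100% = wells lacking p97 protein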
Starred values were filed as active, the others as inactive; . = no result given.

SMILES	G6PDH CS	p97 inhibitor	TNAP inh noacc	TNAP act hi DEA	TNAP inh hiacc	Redox H2O2 prof	p97 inh conf
Cc1ccc(NC(=S)Nc2cccc3cnccc23)cc1C	55.9*	24.0*	-1.7	1	3.4	0.0	3.2
O=C(Cc1ccccc1)NC1(O)C(=O)c2ccccc2C1=O	.	15.7*	.	.	.	.	15.2*
C=CCN1C(=O)/C(=C\C=C2\N(C)c3ccccc3C2(C)C)SC1=S	-18.5	-0.9	-3.7	0.5	48.6	2.6	.
COc1ccc(Cl)cc1NC(=O)CC(C)=O	12.4	17.3*	-16.1	1.1	-9.4	-0.5	9.2
COc1cc(/C=C2\SC(=Nc3cccnc3)NC2=O)cc(OC)c1OC	.	8.6	.	.	.	.	.
Cc1ccc2[nH]cc(C(=O)CCl)c2c1	11.0	33.2*	1.4	1	-0.6	-0.1	46.5*
O=C(CCc1nnc(COc2ccccc2)o1)NC1(c2ccccc2)CC1	-3.9	4.3	-14.4	1	-4.1	0.1	.
CN(C)C(=O)c1cn(-c2ccc(Cl)cc2)c(=O)c2ccccc12	3.3	-2.8	-16.8	1.1	-5.7	-1.4	.
N#C/C(=C/c1ccco1)C(N)=S	.	27.4*	.	.	.	.	9.7
COC(=O)c1ccccc1-c1ccc(C(c2c(C)[nH][nH]c2=O)c2c(C)[nH][nH]c2=O)o1	19.1	19.8*	-3.5	0.9	14.0	-0.9	5.5
COc1cc(OC)c(OC)cc1CN1CCN(Cc2ccc(SC)cc2)CC1	0.4	5.5	-3.9	1	-3.8	-1.5	.
O=C(COc1ccc(C2SCCS2)cc1)NNC(=O)C(Cl)Cl	.	26.4*	.	.	.	.	9.3
Cc1ccc2c(C(=O)CN3CCSCC3)c(C)[nH]c2c1	-9.8	-0.7	-12.3	1	-4.0	0.5	.
CCOC(=O)N1CCN(C(=O)/C(=C/c2cccc3ccccc23)NC(=O)c2ccc(OC)c(OC)c2)CC1	-1.2	5.6	-4.7	1	-2.1	-0.2	.
CCC(Cc1ccccc1)NC(=O)CCn1cccc1 (stereo not drawn)	-12.8	16.4*	-7.8	1	-3.1	0.1	5.2
COc1ccc2nc(-c3ccco3)c(-c3ccco3)nc2c1	24.8	6.9	-4.5	0.9	12.1	1.4	.
COc1cc(/C=C2/CC/C(=C/c3ccc(O)c(OC)c3)C2=O)ccc1O	.	34.5*	.	.	.	.	16.8*
NCCNC[C@@H]1COC2(CCCCCCCCCCC2)O1	.	1.4	.	.	.	.	.
CC(C)CCNC(=O)CCCn1c(=O)[nH]c2ccc(Br)cc2c1=O	7.2	-19.5	-1.0	1	0.8	-1.6	.
COc1ccc(-c2[nH]ncc2CN(C)Cc2nonc2C)c(OC)c1	8.9	-1.5	4.7	1	-2.6	-1.5	.
CCOC(=O)c1cc(NC(=O)Nc2cc(C)ccn2)c(C)nc1C	-8.6	1.9	7.2	0.9	8.7	-0.1	.
COc1cc(/C=C2\CC/C(=C\c3ccc(OCCO)c(OC)c3)C2=O)ccc1OCCO	1.5	14.9*	10.7	0.9	13.0	0.1	4.9
COc1ccc([N+](=O)[O-])cc1N(CC(=O)NCCC1=CCCCC1)S(C)(=O)=O	0.3	2.9	-4.0	1	3.6	0.4	.
CCOc1cc(/C=C2/C(=O)N(c3ccccc3)N=C2C)ccc1OC(=O)c1ccco1	5.4	27.4*	-4.0	0.8	22.4	1.2	1.0
O=C(O)c1cc(-c2c[nH]c3ccccc23)nc2cc3ccccc3cc12	.	27.0*	.	.	.	.	27.4*
SMILES	G6PDH CS	p97 inhibitor	TNAP inh noacc	TNAP act hi DEA	TNAP inh hiacc	Redox H2O2 prof	p97 inh conf
NCCNc1ccc([N+](=O)[O-])c(NC2CC2)c1	6.1	17.1*	5.4	0.8	16.5	-0.4	6.0
CC(C)C1Cc2c(sc3c2c(=O)n(-c2ccccc2)c2n[nH]c(=S)n32)CO1 (stereo not drawn)	.	1.1	.	.	.	.	.
CC1=NN(Cc2ccccc2)C(=O)C1	0.3	21.2*	-13.9	1	-2.9	-0.5	0.9
COc1ccccc1N1CCN(C(=O)CSc2nc(-c3ccccc3)cc(=O)[nH]2)CC1	4.2	0.2	-10.9	1	-2.5	-0.8	.
NC(=S)N/N=C/c1coc2ccc(O)cc2c1=O	.	15.4*	.	.	.	.	11.2
COc1ccc(/C=C2\CCc3ccccc3C2=O)cc1OC	1.9	-5.6	-2.6	1	1.4	-3.9	.
O=S(=O)(c1ccc(NC(=S)N/N=C/c2ccc(O)c(O)c2)cc1)N1CCOCC1	.	18.7*	.	.	.	.	21.0*
COc1cc(/C=C2/SC(=Nc3ccc(O)cc3)NC2=O)ccc1O	.	25.2*	.	.	.	.	31.3*
O=C(Oc1ccccc1C(=O)Nc1ccccc1)c1ccccc1Br	6.8	22.8*	-13.8	1	1.5	-0.2	30.4*
CC(C)(C)c1nc2ccccc2c2nnc(SCC(=O)Nc3nccs3)n12	-4.6	2.4	4.0	1	-2.1	2.8	.
Cc1cc(Nc2nc3ccccc3nc2Cl)n(-c2ccccc2C)n1	6.5	14.9*	-6.6	1.1	-5.1	-3.7	10.7
O=C1c2ccccc2NC(c2ccc(-c3cccc([N+](=O)[O-])c3)o2)N1O (stereo not drawn)	7.3	2.1	-3.0	1	-2.1	-0.1	.
Cc1cc(/C=C2\SC(=S)NC2=O)c(C)[nH]1	3.6	15.3*	11.7	0.8	20.1	0.0	12.6
Cc1[nH]c2ccccc2c1/C=N/NC(=O)c1cc(-c2cccs2)[nH]n1	-17.0	15.5*	81.4*	0.9	12.8	0.2	31.7*
NC(=O)N/N=C/c1cc(Br)ccc1OC(=O)c1ccccc1	0.8	15.7*	-7.2	1	-1.2	-0.1	22.8*
O=C1c2ccc([N+](=O)[O-])cc2NC(c2ccco2)N1/N=C/c1ccco1 (stereo not drawn)	.	15.9*	.	.	.	.	7.8
CN(CCc1ccccn1)C(=O)CCC1CCCN(C(=O)c2ccccn2)C1 (stereo not drawn)	3.7	-2.5	-1.8	1	-1.7	1.0	.
Cc1ccc(C(=O)NC2(O)C(=O)c3ccccc3C2=O)cc1C	.	26.4*	.	.	.	.	26.0*
COc1cc(C(=O)NCC(=O)OCCN2C(=O)c3ccccc3C2=O)cc(OC)c1OC	2.6	5.3	-8.0	1.1	-5.2	-0.1	.
COc1cc(/C=C2\COC/C(=C\c3ccc(O)c(OC)c3)C2=O)ccc1O	.	15.4*	.	.	.	.	14.4
CC(C(=O)Nc1ccc2c(c1)OCO2)N1CCN(C)CC1 (stereo not drawn)	.	21.9*	.	.	.	.	4.2
COc1cc(/C=c2\sc3n(c2=O)CCCN=3)ccc1O	3.6	6.7	5.7	0.8	15.3	2.6	.
COc1cc(C=C2C(=O)c3ccccc3C2=O)ccc1O	.	-24.5	.	.	.	.	.
